# Source: ChEMBL document CHEMBL3102828, “Synthesis and antibacterial activity of a series of novel 9-O-acetyl- 4'-substituted 16-membered macrolides derived from josamycin” (2014)
# Columns and labels:
# Type in all cases: functional
# [1] = tested on: Staphylococcus aureus; assay: Antimicrobial activity against methicillin-sensitive Staphylococcus aureus ATCC 29213 by broth microdilution method
# Outline: (§1)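 MICs determined by broth microdilution as recommended by CLSI. Tested against a panel of five S. aureus strains and three S. epidermidis strains. ATCC 29213, 15 and 09–06 are methicillin-sensitive S. aureus. Josamycin served as the reference.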
# [2] = tested on: Staphylococcus epidermidis; assay: Antimicrobial activity against methicillin-sensitive Staphylococcus epidermidis 09-9 by broth microdilution method; outline: as §1
# [3] = tested on: Staphylococcus aureus; assay: Antimicrobial activity against methicillin-sensitive Staphylococcus aureus 09-6 by broth microdilution method; outline: as §1
# [4] = tested on: Staphylococcus aureus; assay: Antimicrobial activity against methicillin-resistant Staphylococcus aureus ATCC 33591 by broth microdilution method
# Outline: (§2)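 MIC read-out from broth microdilution performed according to CLSI recommendations; each strain was tested in vitro alongside the parent macrolide reference.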
# [5] = tested on: Staphylococcus epidermidis; assay: Antimicrobial activity against methicillin-resistant Staphylococcus epidermidis 09-3 by broth microdilution method; outline: as §2
# [6] = tested on: Staphylococcus aureus; assay: Antimicrobial activity against methicillin-resistant Staphylococcus aureus 09-13 by broth microdilution method; outline: as §2
# [7] = tested on: Staphylococcus aureus; assay: Antimicrobial activity against methicillin-sensitive Staphylococcus aureus 15 by broth microdilution method; outline: as §1
# [8] = tested on: Staphylococcus epidermidis; assay: Antimicrobial activity against methicillin-sensitive Staphylococcus epidermidis ATCC 12228 by broth microdilution method; outline: as §1
smiles,measurement,setting,value
CO[C@H]1/C=C\C(=O)O[C@H](C)C/C=C/C=C/[C@H](OC(C)=O)[C@H](C)C[C@H](CC=O)[C@@H]1O[C@@H]1O[C@H](C)[C@@H](O)[C@H](N(C)C)[C@H]1O,MIC,[1],> 64 µg/mL
same,MIC,[2],64 µg/mL
same,MIC,[3],> 64 µg/mL
same,MIC,[4],> 64 µg/mL
same,MIC,[5],> 64 µg/mL
same,MIC,[6],> 64 µg/mL
same,MIC,[7],> 64 µg/mL
same,MIC,[8],64 µg/mL
CO[C@H]1/C=C\C(=O)O[C@H](C)C/C=C/C=C/[C@H](O)[C@H](C)C[C@H](CC=O)[C@@H]1O[C@@H]1O[C@H](C)[C@@H](O)[C@H](N(C)C)[C@H]1O,MIC,[1],> 32 µg/mL
same,MIC,[2],> 32 µg/mL
same,MIC,[3],> 32 µg/mL
same,MIC,[4],> 32 µg/mL
same,MIC,[5],> 32 µg/mL
same,MIC,[6],> 32 µg/mL
same,MIC,[7],> 32 µg/mL
same,MIC,[8],> 32 µg/mL
CO[C@@H]1[C@@H](O[C@@H]2O[C@H](C)[C@@H](OC(=O)Nc3ccc(C(F)(F)F)cc3)[C@H](N(C)C)[C@H]2O)[C@@H](CC=O)C[C@@H](C)[C@@H](OC(C)=O)/C=C/C=C/C[C@@H](C)OC(=O)C[C@H]1OC(C)=O,MIC,[1],> 64 µg/mL
same,MIC,[2],> 64 µg/mL
same,MIC,[3],> 64 µg/mL
same,MIC,[4],> 64 µg/mL
same,MIC,[5],> 64 µg/mL
same,MIC,[6],> 64 µg/mL
same,MIC,[7],> 64 µg/mL
same,MIC,[8],> 64 µg/mL
CO[C@H]1/C=C\C(=O)O[C@H](C)C/C=C/C=C/[C@H](OC(C)=O)[C@H](C)C[C@H](CC=O)[C@@H]1O[C@@H]1O[C@H](C)[C@@H](OC(=O)Nc2ccc(C(F)(F)F)cc2)[C@H](N(C)C)[C@H]1O,MIC,[1],> 64 µg/mL
same,MIC,[2],> 64 µg/mL
same,MIC,[3],> 64 µg/mL
same,MIC,[4],> 64 µg/mL
same,MIC,[5],> 64 µg/mL
same,MIC,[6],> 64 µg/mL
same,MIC,[7],> 64 µg/mL
same,MIC,[8],> 64 µg/mL
CO[C@H]1/C=C\C(=O)O[C@H](C)C/C=C/C=C/[C@H](O)[C@H](C)C[C@H](CC=O)[C@@H]1O[C@@H]1O[C@H](C)[C@@H](OC(=O)Nc2ccc(C(F)(F)F)cc2)[C@H](N(C)C)[C@H]1O,MIC,[1],> 64 µg/mL
same,MIC,[2],> 64 µg/mL
same,MIC,[3],> 64 µg/mL
same,MIC,[4],> 64 µg/mL
same,MIC,[5],> 64 µg/mL
same,MIC,[6],> 64 µg/mL
same,MIC,[7],> 64 µg/mL
same,MIC,[8],> 64 µg/mL
CO[C@@H]1[C@@H](O[C@@H]2O[C@H](C)[C@@H](OC(=O)c3ccccc3)[C@H](N(C)C)[C@H]2O)[C@@H](CC=O)C[C@@H](C)[C@@H](OC(C)=O)/C=C/C=C/C[C@@H](C)OC(=O)C[C@H]1OC(C)=O,MIC,[1],8 µg/mL
same,MIC,[2],8 µg/mL
same,MIC,[3],8 µg/mL
same,MIC,[4],> 64 µg/mL
same,MIC,[5],> 64 µg/mL
same,MIC,[6],> 64 µg/mL
same,MIC,[7],8 µg/mL
same,MIC,[8],8 µg/mL
COc1ccc(C(=O)O[C@H]2[C@H](N(C)C)[C@@H](O)[C@H](O[C@H]3[C@@H](CC=O)C[C@@H](C)[C@@H](OC(C)=O)/C=C/C=C/C[C@@H](C)OC(=O)C[C@@H](OC(C)=O)[C@@H]3OC)O[C@@H]2C)cc1,MIC,[1],8 µg/mL
same,MIC,[2],8 µg/mL
same,MIC,[3],8 µg/mL
same,MIC,[4],> 64 µg/mL
same,MIC,[5],> 64 µg/mL
same,MIC,[6],> 64 µg/mL
same,MIC,[7],8 µg/mL
same,MIC,[8],8 µg/mL
CO[C@@H]1[C@@H](O[C@@H]2O[C@H](C)[C@@H](OC(=O)c3ccc([N+](=O)[O-])cc3)[C@H](N(C)C)[C@H]2O)[C@@H](CC=O)C[C@@H](C)[C@@H](OC(C)=O)/C=C/C=C/C[C@@H](C)OC(=O)C[C@H]1OC(C)=O,MIC,[1],32 µg/mL
same,MIC,[2],32 µg/mL
same,MIC,[3],32 µg/mL
same,MIC,[4],> 64 µg/mL
same,MIC,[5],> 64 µg/mL
same,MIC,[6],> 64 µg/mL
same,MIC,[7],> 64 µg/mL
same,MIC,[8],32 µg/mL
CO[C@@H]1[C@@H](O[C@@H]2O[C@H](C)[C@@H](OC(=O)/C=C/c3ccccc3)[C@H](N(C)C)[C@H]2O)[C@@H](CC=O)C[C@@H](C)[C@@H](OC(C)=O)/C=C/C=C/C[C@@H](C)OC(=O)C[C@H]1OC(C)=O,MIC,[1],8 µg/mL
same,MIC,[2],4 µg/mL
same,MIC,[3],8 µg/mL
same,MIC,[4],> 32 µg/mL
same,MIC,[5],> 32 µg/mL
same,MIC,[6],> 32 µg/mL
same,MIC,[7],> 32 µg/mL
same,MIC,[8],4 µg/mL
CO[C@@H]1[C@@H](O[C@@H]2O[C@H](C)[C@@H](OC(=O)/C=C/c3ccnc4ccccc34)[C@H](N(C)C)[C@H]2O)[C@@H](CC=O)C[C@@H](C)[C@@H](OC(C)=O)/C=C/C=C/C[C@@H](C)OC(=O)C[C@H]1OC(C)=O,MIC,[1],8 µg/mL
same,MIC,[2],8 µg/mL
same,MIC,[3],8 µg/mL
same,MIC,[4],> 64 µg/mL
same,MIC,[5],> 64 µg/mL
same,MIC,[6],> 64 µg/mL
same,MIC,[7],16 µg/mL
same,MIC,[8],8 µg/mL
CO[C@@H]1[C@@H](O[C@@H]2O[C@H](C)[C@@H](OC(=O)CCc3ccccc3)[C@H](N(C)C)[C@H]2O)[C@@H](CC=O)C[C@@H](C)[C@@H](OC(C)=O)/C=C/C=C/C[C@@H](C)OC(=O)C[C@H]1OC(C)=O,MIC,[1],4 µg/mL
same,MIC,[2],4 µg/mL
same,MIC,[3],4 µg/mL
same,MIC,[4],> 32 µg/mL
same,MIC,[5],> 32 µg/mL
same,MIC,[6],> 32 µg/mL
same,MIC,[7],8 µg/mL
same,MIC,[8],4 µg/mL
CCCC(=O)O[C@H]1[C@H](N(C)C)[C@@H](O)[C@H](O[C@H]2[C@@H](CC=O)C[C@@H](C)[C@@H](OC(C)=O)/C=C/C=C/C[C@@H](C)OC(=O)C[C@@H](OC(C)=O)[C@@H]2OC)O[C@@H]1C,MIC,[1],4 µg/mL
same,MIC,[2],4 µg/mL
same,MIC,[3],4 µg/mL
same,MIC,[4],> 64 µg/mL
same,MIC,[5],> 64 µg/mL
same,MIC,[6],> 64 µg/mL
same,MIC,[7],4 µg/mL
same,MIC,[8],4 µg/mL
CO[C@@H]1[C@@H](O[C@@H]2O[C@H](C)[C@@H](OC(=O)CC(C)C)[C@H](N(C)C)[C@H]2O)[C@@H](CC=O)C[C@@H](C)[C@@H](OC(C)=O)/C=C/C=C/C[C@@H](C)OC(=O)C[C@H]1OC(C)=O,MIC,[1],8 µg/mL
same,MIC,[2],8 µg/mL
same,MIC,[3],8 µg/mL
same,MIC,[4],> 64 µg/mL
same,MIC,[5],> 64 µg/mL
same,MIC,[6],> 64 µg/mL
same,MIC,[7],8 µg/mL
same,MIC,[8],8 µg/mL
CO[C@@H]1[C@@H](O[C@@H]2O[C@H](C)[C@@H](O)[C@H](N(C)C)[C@H]2O)[C@@H](CC=O)C[C@@H](C)[C@@H](OC(C)=O)/C=C/C=C/C[C@@H](C)OC(=O)C[C@H]1OC(C)=O,MIC,[1],16 µg/mL
same,MIC,[2],16 µg/mL
same,MIC,[3],16 µg/mL
same,MIC,[4],> 32 µg/mL
same,MIC,[5],> 32 µg/mL
same,MIC,[6],> 32 µg/mL
same,MIC,[7],16 µg/mL
same,MIC,[8],16 µg/mL
CO[C@@H]1[C@@H](O[C@@H]2O[C@H](C)[C@@H](O[C@H]3C[C@@](C)(O)[C@@H](OC(=O)CC(C)C)[C@H](C)O3)[C@H](N(C)C)[C@H]2O)[C@@H](CC=O)C[C@@H](C)[C@@H](O)/C=C/C=C/C[C@@H](C)OC(=O)C[C@H]1OC(C)=O [JOSAMYCIN],MIC,[1],1 µg/mL
same,MIC,[2],2 µg/mL
same,MIC,[3],1 µg/mL
same,MIC,[4],> 32 µg/mL
same,MIC,[5],> 32 µg/mL
same,MIC,[6],32 µg/mL
same,MIC,[7],2 µg/mL
same,MIC,[8],1 µg/mL
